The test system of one data set is GES1. Description: Cytotoxicity against human GES-1 cells assessed as inhibition of cell growth incubated for 72 hrs by MTT assay. The settings on record: GES1, 72 h. It counts as cell-based. In a few lines: (§1)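 Log-phase cells were seeded at 5 × 10³ per well and attached 24 h. HT-29 and GES-1 were grown in DMEM-based medium, A549/HepG2/HGC-27 in RPMI-1640, HUVEC in ECM with ECGS; all media had 10% FBS. Cells were exposed to graded compound concentrations for 72 h at 37 °C. MTT (5 mg/mL stock) was added for 4 h, formazan dissolved in DMSO, and A490 read. IC50 was obtained by nonlinear sigmoidal regression; mean ± S.E. of three experiments.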
In general terms: Tetrazolium dyes change colour on reduction, which living cells bring about.

The test system of data set [1] is HGC-27. Description: Induction of apoptosis in human HGC-27 cells assessed as total apoptotic cells level at 0.1 uM incubated for 24 hrs by propidium iode and annexin V-FITC staining based flow cytometry. It counts as functional. In outline: (§2)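 HGC-27 cells (1.0 × 10⁶ per 60 mm dish) were treated 24 h with 0.1% DMSO or compound (0.1, 0.5, 1 μM). Cells were stained with Annexin V-FITC in HEPES/NaCl/CaCl₂ binding buffer (pH 7.4) for 15 min at room temperature, then with PI for 10 min. About 10 000 events were acquired by flow cytometry to give viable, early apoptotic, late apoptotic and necrotic fractions.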
For orientation: Flow cytometry measures light scatter and fluorescence of single cells or particles in a stream.

The test system of data set [2] is HGC-27. Kind of data set: Induction of apoptosis in human HGC-27 cells assessed as total apoptotic cells level at 0.5 uM incubated for 24 hrs by propidium iode and annexin V-FITC staining based flow cytometry. It counts as functional. In a few lines: as §2
The subject of data set [3] is HGC-27. Description: Antimigratory activity against human HGC-27 cells assessed as reduction in cell migration measured after 24 hrs by crystal violet staining microscopy based transwell migration assay. It counts as functional. The settings on record: dose 0.1-1 µM.
The test system of data set [4] is HGC-27. Description: Antimigratory activity against human HGC-27 cells assessed as relative closure of scratches at 0.5 uM measured after 6 hrs by scratch wound healing assay relative to control. The format is functional. In outline: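 HGC-27 monolayers at 80–90% confluence were serum-starved 12 h, then scratched to give 1 mm lanes. After a PBS wash, cells received complete medium with or without compound (0.1, 0.5, 1 μM). Wounds were imaged at 0, 6 and 24 h. Relative scratch closure was quantified against untreated control; mean ± SD of three experiments.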

Data set [5] concerns HGC-27. Description: Antiproliferative activity against human HGC-27 cells assessed as cell growth inhibition after 72 hrs by MTT assay. It counts as functional, cell-based. The settings on record: HGC-27, 72 h. In a few lines:
as §1

Data set [6] relates to HGC-27. Description: Antimigratory activity against human HGC-27 cells assessed as number of migration cells at 1 uM measured after 24 hrs by transwell migration assay (reference value: 320). The format is functional.
Data set [7] relates to HGC-27. Kind of data set: Downregulation of MMP-9 protein expression in human HGC-27 cells incubated for 24 hrs by immunoblot analysis. The format is functional, cell-based. In outline:
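HGC-27 cells (1.0 × 10⁶ per 60 mm dish) were treated 24 h with 0.1% DMSO or compound (0.1, 0.5, 1 μM). Cells were lysed in RIPA with PMSF and phosphatase inhibitor, and protein measured by BCA. Lysates were run on 8–12% SDS-PAGE, transferred to nitrocellulose and probed with primary antibodies overnight at 4 °C, then HRP secondary. Bands were detected by ECL and densitometry; at least triplicate.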
A general note: Immunoblotting shows a protein as a band on a membrane.

The subject of data set [8] is HGC-27. Description: Induction of apoptosis in human HGC-27 cells assessed as viable cells level at 1 uM incubated for 24 hrs by propidium iode and annexin V-FITC staining based flow cytometry (reference value: 96.0%). The format is functional. In outline:
as §2

In data set [9] the test system is HGC-27. Kind of data set: Inhibition of colony formation in human HGC-27 cells after 12 days by crystal violet staining based assay. The format is functional, cell-based. The conditions noted are these: dose 0.1-1 µM, time 12.0 day. In a few lines: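 HGC-27 cells (500/well, 6-well plates) attached 24 h at 37 °C, then kept 12 days in medium with compound (0.1, 0.5, 1 µM), 0.1% DMSO vehicle or 5 µM sorafenib. Washed with cold PBS, methanol-fixed, stained 0.1% crystal violet 30 min; colonies >50 cells photographed and counted.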

Data set [10] deals with HUVEC. Kind of data set: Antiangiogenic activity against HUVEC cells assessed as reduction in VEGF-induced total branching points at 1 to 10 uM incubated for 12 hrs by matrigel-based assay. It counts as functional, cell-based. The settings on record: Homo sapiens, dose 1-10 µM. In outline: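 HUVECs at 4 × 10⁵ cells/mL seeded on Matrigel that had been polymerized 1 h at 37 °C. Cells were stimulated with 20 ng/mL VEGF and treated with compound (1, 2.5, 5 and 10 μM) or 0.1% DMSO vehicle for 12 h at 37 °C. Tubes were imaged by inverted microscopy. Tube length, surface area and branch points were quantified as pixel area.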

Data set [11] concerns HUVEC. Description: Cytotoxicity against HUVEC cells at 1 to 5 uM after 72 hrs by MTT assay. It counts as cell-based. The settings on record: human, dose 1-5 µM. In outline: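 HUVECs grown in ECM with 1% ECGS and 10% FBS were seeded at 5 × 10³ per well and attached 24 h. Cells were exposed to compound at 1, 2.5 and 5 μM for 72 h at 37 °C. Viability was read by MTT: 4 h incubation, DMSO solubilization, absorbance at 490 nm.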

Data set [12] relates to HGC-27. Kind of data set: Induction of apoptosis in human HGC-27 cells assessed as late apoptotic cells level incubated for 24 hrs by propidium iode and annexin V-FITC staining based flow cytometry. It counts as functional, cell-based. The settings on record: dose 0.1-1 µM. In a few lines:
as §2

Data set [13] deals with HGC-27. Description: Induction of apoptosis in human HGC-27 cells assessed as necrotic cells level at 0.5 uM incubated for 24 hrs by propidium iode and annexin V-FITC staining based flow cytometry (reference value: 1.64%). It counts as functional. In outline: as §2
Data set [14] relates to HGC-27. Description: Induction of apoptosis in human HGC-27 cells assessed as downregulation of Bcl-xl protein expression at incubated for 24 hrs by western blot analysis. The settings on record: dose 0.1-1 µM.
Data set [15] deals with HGC-27. Description: Inhibition of cell migration at human HGC-27 cells measured up to 24 hrs by microscopic based wound healing assay. The conditions noted are these: dose 0.1-1 µM, time hrs <=24. The format is functional. In outline:
(§3)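 HGC-27 grown to 80–90% confluence in 6-well plates, serum-starved 12 h, scratched with 200 µL tip (~1 mm lane). Washed, then given complete medium alone or with compound (0.1, 0.5, 1 µM) or sorafenib positive control. Imaged by inverted microscope at 0, 6 and 24 h; relative scratch closure quantified; mean ± SD, three independent experiments.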

Data set [16] has as its system HGC-27. Description: Inhibition of cell migration at human HGC-27 cells in 0.1 to 1 uM measured up to 24 hrs by microscopic based wound healing assay. It counts as functional. The conditions noted are these: dose 0.1-1 µM, time hrs <=24, TDE = time-dependent effect. In a few lines:
as §3

The subject of data set [17] is HGC-27. Description: Induction of apoptosis in human HGC-27 cells assessed as late apoptotic cells level at 0.1 uM incubated for 24 hrs by propidium iode and annexin V-FITC staining based flow cytometry (reference value: 0.86%). It counts as functional. In a few lines:
as §2

A further data set deals with HT-29. Kind of data set: Antiproliferative activity against human HT-29 cells assessed as cell growth inhibition after 72 hrs by MTT assay. It counts as functional, cell-based. The settings on record: HT-29, 72 h. In a few lines:
as §1

The subject of data set [18] is HUVEC. Kind of data set: Cytotoxicity against human HUVEC cells assessed as inhibition of cell growth incubated for 72 hrs by MTT assay. It counts as cell-based. In a few lines:
as §1

For data set [19], the system named is HGC-27. Description: Antiinvasive activity against human HGC-27 cells assessed as reduction in cell invasion at 0.1 to 1 measured after 24 hrs by transwell invasion assay. The format is functional, cell-based. In outline:
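Transwell inserts (12 μm pore) were precoated with Matrigel. HGC-27 cells at 5 × 10⁵ cells/mL were placed in the upper well in serum-free medium with compound (0.1, 0.5, 1 μM). The lower chamber held RPMI-1640 with 10% FBS. After 24 h at 37 °C, invaded cells were methanol-fixed and stained with 0.1% crystal violet. Cells were counted in three random fields; three independent experiments, mean ± SD.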

The structures appear in SMILES notation. Activity calls are given as the source filed them. No cut-off for these calls is given here.

Usually IC50 stands for the point on the concentration scale where inhibition reaches its midpoint. By inhibition is commonly meant the share of the control response that was lost under treatment. Consider `CC(=O)Nc1n[nH]c2cc(-c3cnn(CC(=O)Nc4ccc(C)c(C(F)(F)F)c4)c3)ccc12`, for which the half-maximal inhibitory concentration (IC50) in the data set on GES1 is 187 µM; with HGC-27 [5] it was 0.36 µM; with HT-29, 2.97 µM; in the data set with HUVEC [18], 7.15 µM. Besides, the Activity in the data set on HGC-27 [1] is 7.42%; with HGC-27 [2] it was 19.55%; in the data set with HGC-27 [6] it was 22; in the data set on HGC-27 [8], 61.6%; in the data set on HUVEC [11], “Non-Toxic”; in the data set with HGC-27 [12], “Dose-Dependent Effect”. In addition, the Activity with HGC-27 [13] is 10.8%; with HGC-27 [14], “Dose-Dependent Effect”; with HGC-27 [17], 2.67%. For the same compound, the inhibition entry in the data set with HGC-27 [3] was “Dose-Dependent Effect”; in the data set on HGC-27 [7], “Dose-Dependent Effect”; in the data set with HGC-27 [9], “Dose-Dependent Effect”; in the data set with HGC-27 [15] it was “Dose-Dependent Effect”; in the data set on HGC-27 [16], “Tde”; in the data set with HGC-27 [19], “Dose-Dependent Effect”. Moreover, in the data set on HGC-27 [4], the inhibition at 0.5 µM came out at 9.5%. Also, in the data set on HUVEC [10], the result was Active.

These data come from ChEMBL document CHEMBL4819027, “Design, synthesis and biological evaluation of novel 2-(4-(1H-indazol-6-yl)-1H-pyrazol-1-yl)acetamide derivatives as potent VEGFR-2 inhibitors” (Eur J Med Chem, 2021).
